Here are results for six compounds from ChEMBL document CHEMBL5653629, “Novel Class of Potent and Cellularly Active Inhibitors Devalidates MTH1 as Broad-Spectrum Cancer Target” (ACS Chem Biol, 2017).

Series [1] concerns U2OS. Kind of series: Cytotoxicity against human U2OS cells assessed as reduction in cell viability by measuring nuclei count at 30 uM incubated for 72 hrs by high content analysis. The series is classed as functional, cell-based. In short, it runs like this: (§1)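 U2OS cells were immunostained for 8-oxo-dG and DNA, then imaged by high content analysis. Average nuclear 8-oxo-dG intensity and average nuclear count were measured together.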

The test system of series [2] is U2OS. Description: Upregulation of nuclear 8-oxo-dG level in human U2OS cells at 2 to 10 uM incubated for 72 hrs by high content analysis. In kind it is functional, cell-based. Particulars: dose 2-10 µM. A digest of the protocol: as §1
Series [3] relates to NCI-H358. Kind of series: Induction of DNA double strand breaks in human NCI-H358 cells assessed as increase in gamma-H2AX expression at 12.4 uM incubated for 72 hrs by high content analysis. In kind it is functional, cell-based. In short, it runs like this: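 NCI-H358 cells were immunostained for γH2AX and DNA and analysed by high content imaging. The highest concentration tested was 12.4 µM, and EC50 was taken for DSB induction.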

Series [4] relates to CT26. Description: Antitumor activity against mouse CT26 cells xenografted in NMRI nude mouse assessed as reduction in tumor volume at 100 mg/kg, po measured for 12 days. In kind it is functional, organism-based. Particulars: time 12.0 day.
Series [5] can be described thus: Metabolic stability in human liver microsomes assessed as maximum bioavailability at 1 uM measured for 2 to 60 mins by LC-MS/MS analysis. The series is classed as ADME, Microsome. Particulars: time 2-60 min, read-out: Fmax. (In general: Liver microsomes are vesicles of endoplasmic reticulum, rich in cytochrome P450 enzymes.)
Series [6] deals with CT26. Kind of series: Additive antitumor activity against mouse CT26 cells xenografted in NMRI nude mouse assessed as reduction in tumor growth at 100 mg/kg, po along with radiation treatment measured for 12 days. The series is classed as functional, organism-based. Particulars: time 12.0 day.
Series [7] deals with U2OS. Kind of series: Effect on nuclear 8-oxo-dG level in human U2OS cells at 10 to 30 uM incubated for 72 hrs by high content analysis. In kind it is functional, cell-based. The settings on record: dose 10-30 µM. In short, it runs like this:
as §1

Series [8] can be described thus: Toxicity in NMRI nude mouse assessed as drug tolerability at 25 to 250 mg/kg, po qd for 7 days. The series is classed as organism-based. The settings on record: in vivo, 168 h, dose 25-250 mg/kg, time 7 day. A digest of the protocol: (§2)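 Female NMRI nude mice received oral doses in PEG/water (80:20), escalated step-wise from 25 to 250 mg/kg over 7 days. Body weight, overt toxicity and mortality were monitored, and observation was extended a further 7 days to catch latent toxicity.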

Series [9] deals with HeLa. Description: Upregulation of MUTYH protein level in human HeLa cells at 1 uM by Western blot analysis. The series is classed as functional, cell-based. In short, it runs like this:
(§3)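 HeLa cells were treated and probed by Western blot for MTH2, OGG1, MUTYH and MTH1. HSP90 served as loading control.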

Series [10] in a line: Cytotoxicity against HMEC cells assessed as cell growth inhibition incubated for 144 hrs by alamarblue staining based assay. The settings on record: human. The series is classed as toxicity. Background: Resazurin is reduced to fluorescent resorufin, in cell work by metabolically active cells.
Series [11] can be described thus: Metabolic stability in Han Wistar rat hepatocytes using well-stirred liver model assessed as clearance at 1 uM measured for 2 to 90 mins by LC-MS/MS analysis. The series is classed as ADME, cell-based, Hepatocyte. Particulars: time 2-90 min.
A short description of series [12]: Distribution coefficient, logD of compound at pH 7.5 by HPLC analysis. In kind it is physicochemical. The settings on record: octanol/water.
The subject of series [13] is CT26. Description: Antitumor activity against mouse CT26 cells xenografted in NMRI nude mouse assessed as reduction in tumor weight at 100 mg/kg, po measured for 12 days. The settings on record: time 12.0 day. In kind it is functional, organism-based.
A short description of series [14]: Metabolic stability in Han Wistar rat hepatocytes using well-stirred liver model assessed as maximum bioavailability at 1 uM measured for 2 to 90 mins by LC-MS/MS analysis. The series is classed as ADME, Hepatocyte. Particulars: time 2-90 min, route po, read-out: Fmax.
Series [15] is described as follows: Toxicity in NMRI nude mouse assessed as body weight loss upto 250 mg/kg, po qd for 7 days. The series is classed as organism-based. The settings on record: in vivo, 168 h, time 7 day. In short, it runs like this: as §2
The test system of series [16] is HeLa. Kind of series: Upregulation of OGG1 mRNA level in human HeLa cells at 1 uM incubated for 6 days by qPCR analysis. The series is classed as functional, cell-based. Particulars: time 6.0 day. In general terms: Real-time PCR tracks product formation cycle by cycle.
For series [17], the system named is MCF7. Description: Inhibition of colony formation of human MCF7 cells at 0.1 to 10 uM measured after 15 days by soft agar assay. The series is classed as functional, cell-based. The settings on record: dose 0.1-10 µM, time 15.0 day.
A short description of series [18]: Metabolic stability in human liver microsomes assessed as clearance at 1 uM measured for 2 to 60 mins by LC-MS/MS analysis. In kind it is ADME, Microsome. Particulars: time 2-60 min.
Series [19] relates to HeLa. Description: Upregulation of MUTYH mRNA level in human HeLa cells at 1 uM incubated for 6 days by qPCR analysis. Particulars: time 6.0 day. In kind it is functional, cell-based.
Series [20] in a line: Protein binding in mouse plasma assessed as free fraction. In kind it is ADME, cell-free.
For series [21], the system named is HeLa. Description: Upregulation of OGG1 protein level in human HeLa cells at 1 uM by Western blot analysis. The series is classed as functional, cell-based. A digest of the protocol: as §3
Series [22] has as its system U2OS. Description: Effect on nuclear 8-oxo-dG level in human U2OS cells at 10 to 30 uM incubated for 72 hrs in presence of LCS1 by high content analysis. In kind it is functional, cell-based. Particulars: dose 10-30 µM.
For series [23], the system named is NCI-H460. Kind of series: Antitumor activity against human NCI-H460 cells xenografted in NMRI nude mouse assessed as reduction in tumor volume at 100 mg/kg, po measured for 10 days. The settings on record: time 10.0 day.
In series [24] the test system is NCI-H460. Kind of series: Antitumor activity against human NCI-H460 cells xenografted in NMRI nude mouse assessed as reduction in tumor weight at 100 mg/kg, po measured for 10 days. The settings on record: time 10.0 day.
A short description of series [25]: Aqueous solubility of compound in pH 6.5. The series is classed as physicochemical. The settings on record: buffer.
The nature of series [26]: Apparent permeability across apical to basolateral side in human Caco-2 cells at 2 uM incubated for 2 hrs by LC/MS/MS analysis. In kind it is ADME, cell-based.
Series [27] relates to U2OS. Kind of series: Upregulation of nuclear 8-oxo-dG level in human U2OS cells at 1 to 2 uM incubated for 72 hrs by high content analysis. The series is classed as functional, cell-based. The settings on record: dose 1-2 µM. A digest of the protocol: as §1
Series [28] concerns NCI-H358. Description: cells. Particulars: Homo sapiens, NCI-H358, 144 h.
Series [29] concerns NCI-H358. Kind of series: Induction of DNA double strand breaks in human NCI-H358 cells assessed as increase in gamma-H2AX expression at 0.005 to 12 micromol/L incubated for 72 hrs by high content analysis. The settings on record: NCI-H358, 72 h.
Series [30] has as its system U2OS. Description: cells. Particulars: Homo sapiens, 144 h.
For series [31], the system named is HeLa. Description: cells. The settings on record: Homo sapiens, 144 h.
Another series concerns A549. Kind of series: cells. Particulars: Homo sapiens, A549, 144 h.
Series [32] deals with NCI-H460. Description: cells. Particulars: Homo sapiens, NCI-H460, 144 h.
The next series has as its system SW480. Description: cells. The settings on record: Homo sapiens, SW480, 144 h.
For the next series, the system named is MDA-MB-231. Kind of series: cells. Particulars: Homo sapiens, MDA-MB-231, 144 h.
In series [33] the test system is MCF7. Kind of series: cells. The settings on record: Homo sapiens, MCF7, 144 h.
The subject of series [34] is U2OS. Description: Upregulation of nuclear 8-oxo-dG level in human U2OS cells at 100 to 300 nM incubated for 72 hrs by high content analysis. In kind it is functional, cell-based. The settings on record: dose 100-300 nM. In short, it runs like this: as §1

Converted amounts (≈) assume the structure as drawn. The source made the active and inactive calls. The rule behind the calls is not given here.

Regarding `Cc1cccc(-n2ncc(Cl)c(Cl)c2=O)c1`, the outcome with U2OS [1] was Active.

Take `Cc1cc(Nc2cc(N3CCN(C)CC3)nc(Sc3ccc(NC(=O)C4CC4)cc3)n2)n[nH]1`: the outcome with U2OS [2] was Active.

A word on the GI50: it is the concentration that inhibits growth by half. For orientation: logD means the decadic logarithm of the distribution of all forms, ionised or not, between an organic phase and buffer at a given pH. Low readings indicate a more hydrophilic compound, high ones a more lipophilic compound. A word on the fraction unbound: it is the share of the substance not bound to proteins or other matrix. Broadly, the solubility is the dissolved amount per volume that the medium holds. Lower therefore signals a poorly soluble substance. For orientation: Papp A→B means the apparent permeability from the apical to the basolateral side of a cell layer. With `CCNC(=O)c1cc2c(N3CCOC[C@@H]3C)ccnc2[nH]1`, the outcome in the series on NCI-H358 [3], in the series on CT26 [4], in the series on CT26 [6], in the series on U2OS [7], in the series on HeLa [9] and with CT26 [13] was inactive. For the same compound, the outcome in the series on HeLa [16], in the series with HeLa [19], in the series on HeLa [21], in the series with U2OS [22], with NCI-H460 [23] and in the series with NCI-H460 [24] was inactive. Moreover, the results for the Fh at 1 µM in series [5] and in series [14] were 78% and 87%, respectively. For the same compound, the Activity result in series [8] is “Non-Toxic”; in series [15] it was less than 10%. Also, in [10], the GI50 at 144 h was greater than 30 µM. Also, in series [11], the CLhep predicted at 1 µM is 9 mL/min/kg. The compound further displayed a logD in series [12] of 1.6. The inhibition entry in the series on MCF7 [17] was “inactive”. The CLH in series [18] came to 4.83 mL/min/kg. Also, the fraction unbound in series [20] turned out to be 0.48. Moreover, the solubility in series [25] amounted to 288 µg/mL (≈ 999 µM). In addition, the apparent permeability from apical to basolateral (Papp A→B) at 2 h, 2 µM in series [26] is 14.8 ×10⁻⁶ cm/s.

With `CC(C)(C)c1cnc(CSc2cnc(NC(=O)C3CCNCC3)s2)o1`, the outcome in the series with U2OS [27] was Active.

The EC50 is the concentration at which the effect is half-maximal. In the case of `Nc1nc(NC2CC2)cc(-c2cccc(Cl)c2Cl)n1`, the GI50 came out at 4.9 µM with NCI-H358 [28]; 2.6 µM in the series on U2OS [30]; 4.2 µM in the series with HeLa [31]; 4 µM in the series on A549; 7.1 µM in the series with NCI-H460 [32]; 5.3 µM in the series with SW480. The GI50 in the series with MDA-MB-231 came to 6.3 µM; in the series with MCF7 [33], 3.5 µM. Moreover, the Fh at 1 µM in series [5] came to 51%; in [14], 54%. For the same compound, the outcome in the series with HeLa [9], with HeLa [16], in the series on HeLa [19] and in the series on HeLa [21] was inactive. Further, the GI50 at 144 h in series [10] was 3.2 µM. In addition, the EC50 in the series on NCI-H358 [29] came out at 3.11 µM. The CLhep predicted at 1 µM in [11] is 32 mL/min/kg. This compound also showed a logD in [12] of 2.5. For the same compound, the result with U2OS [1] was Active. The CLH in [18] was found to be 10.7 mL/min/kg. The fraction unbound in [20] came out at 0.04. In series [25], this compound displayed a solubility of 38 µg/mL (≈ 129 µM). Further, in series [26], the Papp A→B at 2 h, 2 µM is 30.7 ×10⁻⁶ cm/s.

With `CC[C@@H]1C(=O)N(C)c2cnc(Nc3ccc(C(=O)N[C@H]4CC[C@H](N5CCN(CC6CC6)CC5)CC4)cc3OC)nc2N1C(C)C`, the outcome in the series on U2OS [34] was Active.
